Experimental data gathered from unrelated publications.
Lines come from different studies, so protocols differ. ≈ marks a conversion by molar mass, not a printed value.

Cc1ccc(C(C)C)cc1OS(=O)(=O)c1ccc([N+](=O)[O-])cc1
IC50 (Escherichia coli; microbial growth, broth dilution; ATCC25922): 176 µg/mL (≈ 525 µM)

O=C(O)CN1C(=O)/C(=C/c2ccc(-c3ccc(N(c4ccccc4)c4ccccc4)cc3)c3ccccc23)NC1=S
MBC (Micrococcus luteus; microbial killing, broth dilution; ATCC10240): > 1000 µg/mL

O=C1NC(=O)[C@@H](c2cn3c4c(cccc24)CCC3)[C@@H]1c1c[nH]c2ccccc12
MIC (Staphylococcus aureus; microbial growth; NCTC8325): > 30 µM

O=C1NC(=S)S/C1=C\c1ccc(-c2ccc(N(c3ccccc3)c3ccccc3)cc2)c2ccccc12
MBC (Micrococcus luteus; microbial killing, broth dilution; ATCC10240): > 1000 µg/mL

COc1c(N2C[C@@H]3CCCN[C@@H]3C2)c(F)cc2c(=O)c(C(=O)O)cn(C3CC3)c12
MIC90 (Escherichia coli; microbial growth; ATCC 8739, ATCC8739): 0.06 µg/mL (≈ 0.149 µM)

Cc1ccc2nc(-n3nc(CC(C)C)c4c3-c3ccccc3C4=O)sc2c1
inhibition zone (Staphylococcus aureus; microbial growth, well diffusion; NCIM5021; 1000 µg/mL): 14 mm

O=C1NC(=S)S/C1=C\c1ccc(-c2ccc(N(c3ccccc3)c3ccccc3)cc2)cc1
MBC (Micrococcus luteus; microbial killing, broth dilution; ATCC10240): 500 µg/mL (≈ 1080 µM)

Cc1ccc2nc(-n3nc(C(C)C)c4c3-c3ccccc3C4=O)sc2c1
inhibition zone (Staphylococcus aureus; microbial growth, well diffusion; NCIM5021; 125 µg/mL): 12 mm

Clc1ccc(-n2cc(COc3cccc4cccnc34)nn2)cc1
IC50 (Escherichia coli; microbial growth, broth dilution; ATCC25922): 470 µg/mL (≈ 1400 µM)

CC(C)Cc1nn(-c2nc3ccc(Br)cc3s2)c2c1C(=O)c1ccccc1-2
inhibition zone (Staphylococcus aureus; microbial growth, well diffusion; NCIM5021; 1000 µg/mL): 21 mm

C#CCCCCC(=O)Nc1ccccc1
MIC (Staphylococcus aureus; microbial growth; NCTC8325): > 100 µM

Cc1ccc(C(C)C)cc1OCc1cn(-c2ccc(C(=O)O)cc2)nn1
IC50 (Escherichia coli; microbial growth, broth dilution; ATCC25922): 15.3 µg/mL (≈ 43.5 µM)

CC(C)c1nn(-c2nc3ccc(Cl)cc3s2)c2c1C(=O)c1ccccc1-2
inhibition zone (Staphylococcus aureus; microbial growth, well diffusion; NCIM5021; 250 µg/mL): 11 mm

O=C(Nc1ccc2c(c1)CCC2)Nc1ccc(Cl)c(C(F)(F)F)c1
MIC (Staphylococcus aureus; microbial growth; NCTC8325; 24 h): > 100 µM

[H]/N=C(/N)N[C@H]1[C@H](O)[C@@H](O)[C@H](O[C@@H]2O[C@@H](C)[C@](O)(C=O)[C@H]2O[C@@H]2O[C@@H](CO)[C@H](O)[C@@H](O)[C@@H]2NC)[C@@H](N/C(N)=N\[H])[C@@H]1O
inhibition zone (Staphylococcus aureus; microbial growth, well diffusion; NCIM5021; 1000 µg/mL): 30 mm

Cc1ccc(C(C)C)cc1OCc1cn(-c2ccc([N+](=O)[O-])cc2)nn1
IC50 (Escherichia coli; microbial growth, broth dilution; ATCC25922): 532 µg/mL (≈ 1510 µM)

CC(C)Cc1nn(-c2nc3ccc(Cl)cc3s2)c2c1C(=O)c1ccccc1-2
inhibition zone (Staphylococcus aureus; microbial growth, well diffusion; NCIM5021; 125 µg/mL): 10 mm

CCN1CCN(Cc2ccc(-c3cc4c(N[C@H](C)c5ccccc5)ncnc4[nH]3)cc2)CC1
MIC (Staphylococcus aureus; microbial growth; NCTC8325): > 30 µM

O=C1NC(=S)N/C1=C\c1ccc(-c2ccc(N(c3ccccc3)c3ccccc3)cc2)c2ccccc12
MBC (Micrococcus luteus; microbial killing, broth dilution; ATCC10240): > 1000 µg/mL

Cc1ccc(-n2cc(COc3cc(C(C)C)ccc3C)nn2)cc1
IC50 (Escherichia coli; microbial growth, broth dilution; ATCC25922): 289 µg/mL (≈ 898 µM)

O=C(O)CN1C(=O)/C(=C/c2c3ccccc3c(-c3ccc(N(c4ccccc4)c4ccccc4)cc3)c3ccccc23)NC1=S
MBC (Micrococcus luteus; microbial killing, broth dilution; ATCC10240): > 1000 µg/mL

O=[N+]([O-])c1ccc(S(=O)(=O)Oc2cccc3cccnc23)cc1
IC50 (Escherichia coli; microbial growth, broth dilution; ATCC25922): 215 µg/mL (≈ 650 µM)

NC(=O)c1ccc(-c2nc(-c3ccccn3)c(-c3ccc4c(c3)OCO4)[nH]2)cc1
MIC (Staphylococcus aureus; microbial growth; NCTC8325): > 30 µM

O=C(N[C@H](CO)[C@H](O)c1ccc([N+](=O)[O-])cc1)C(Cl)Cl
MIC90 (Escherichia coli; microbial growth; ATCC 8739, ATCC8739): 3.9 µg/mL (≈ 12.1 µM)

O=C1C=C(OCc2cn(-c3ccccc3)nn2)C(=O)c2ccccc21
IC50 (Escherichia coli; microbial growth, broth dilution; ATCC25922): 99.5 µg/mL (≈ 300 µM)

COc1cc2ncnc(Nc3ccc(F)c(Cl)c3)c2cc1OCCCN1CCOCC1
MIC (Staphylococcus aureus; microbial growth; NCTC8325): > 30 µM

CC(C)c1nn(-c2nc3ccc(Br)cc3s2)c2c1C(=O)c1ccccc1-2
inhibition zone (Staphylococcus aureus; microbial growth, well diffusion; NCIM5021; 500 µg/mL): 11 mm

O=S(=O)(c1cccc2cnccc12)N1CCCNCC1
MIC (Staphylococcus aureus; microbial growth; NCTC8325): > 30 µM

COc1ccc2nc(-n3nc(CC(C)C)c4c3-c3ccccc3C4=O)sc2c1
inhibition zone (Staphylococcus aureus; microbial growth, well diffusion; NCIM5021; 250 µg/mL): 12 mm

Cc1ccc(C(C)C)cc1OCc1cn(-c2ccc(F)cc2)nn1
IC50 (Escherichia coli; microbial growth, broth dilution; ATCC25922): 1580 µg/mL (≈ 4860 µM)

CN(C)C1CCN(C(=O)c2ccc(NC(=O)Nc3ccc(-c4nc(N5CCOCC5)nc(N5CCOCC5)n4)cc3)cc2)CC1
MIC (Staphylococcus aureus; microbial growth; NCTC8325): > 30 µM
